Most compounds without a hit are left out; they make up all but 3.8% or so of the library.
SIRT5 block = SIRT5 desuccinylase inhibitors, primary screen, biochemical, fluorescence imaging, single point, set 5. AID 652115, 2013. hit rate 1.1% among 330,000. inhibition, % at 15 µM. Purified SirT5, succinyl-peptide AMC, trypsin-coupled fluorescence. NAD-dependent protein deacylase sirtuin-5, mitochondrial (Homo sapiens), Q9NXA8; in the data active means inhibition above about 15%; inconclusive means no clear call, values can overlap the other calls
Target sequence (Q9NXA8 whole entry, looked up): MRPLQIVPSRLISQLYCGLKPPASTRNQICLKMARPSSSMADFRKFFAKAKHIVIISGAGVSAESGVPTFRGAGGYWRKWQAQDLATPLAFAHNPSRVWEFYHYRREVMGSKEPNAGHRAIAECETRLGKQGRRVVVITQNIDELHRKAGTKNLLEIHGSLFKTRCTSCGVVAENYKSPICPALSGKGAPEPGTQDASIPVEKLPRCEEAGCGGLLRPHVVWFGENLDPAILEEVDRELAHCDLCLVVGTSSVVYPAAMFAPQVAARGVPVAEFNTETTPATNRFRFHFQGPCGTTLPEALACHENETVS
FN deposition inh = inhibitors of fibronectin matrix deposition, primary screen, AH1F cells, Alexa488-fibronectin fluorescence, plate reader; inhibition, % at 12.6 µM; hit rate 0.086% among 350,000; AH1F fibroblasts, overnight;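 active means mean inhibition across replicates of 30% or more, regardless of how many single replicates reach that level; inconclusive means mean under 30% yet at least half of replicates reach 30%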
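Material: AH1F fibroblast monolayer depositing Alexa488-labelled fibronectin into matrix | Input: 10000 AH1F cells/well | Medium: DMEM plus 2% serum, read in PBS | Reagent: Alexa488-fibronectin, 24 nM final in well | Compound dosing: One dose per compound, pinned | Schedule: 1 h adhesion, overnight exposure | Measured by: Fluorescence at 485 nm excitation, 525 nm emission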
ARNT-TACC3 inh = disruptors of ARNT/TACC3 protein interaction, primary screen, biochemical, AlphaScreen, single concentration; Transforming acidic coiled-coil-containing protein 3 (Homo sapiens), Q9Y6A5; AlphaScreen His-ARNT PAS-B/GST-TACC3 binding, luminescence; TACC3 fragment carries E629A point mutation; inhibition, % at 9.99 µM; hit rate 0.66% among 390,000; AID 623870, 2012;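 active means mean inhibition of replicates at least 50% and at least half of replicates each reaching 50%; inconclusive means half or more replicates reach 50% but mean below 50%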
FGF22 binding = binders of human FGF22 protein, primary screen, FGF22 synaptogenesis inhibitor project, biophysical, thermal shift, single point; Fibroblast growth factor 22 (Homo sapiens), Q9HCT0; recombinant FGF22 thermal shift, SYPRO orange fluorescence; percent of sucrose octasulfate shift, DMSO zero; activity (Tm shift, normalised), % at 9.99 µM; hit rate 1.5% among 340,000; AID 651658, 2012;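 active means mean Tm shift, scaled 0 neutral to 100 positive control, at about 1.3% or above, every replicate too, limit read from the data; inconclusive means no clear call, values can overlap the other calls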
Target sequence (Q9HCT0 whole entry, looked up): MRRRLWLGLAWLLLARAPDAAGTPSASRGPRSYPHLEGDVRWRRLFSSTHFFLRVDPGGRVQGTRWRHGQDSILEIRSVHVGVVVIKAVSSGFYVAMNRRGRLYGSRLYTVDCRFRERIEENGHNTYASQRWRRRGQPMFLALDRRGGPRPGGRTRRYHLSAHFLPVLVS
DENV2 CPE rescue = inhibitors of DENV2 cytopathic effect, primary screen, cell-based, plate reader, single concentration; DENV2-infected cells, cytopathic effect rescue; CPE inhibition, % at 9.99 µM; hit rate 1.7% among 350,000; in the data active means CPE inhibition above about 20%, passing the limit was not always enough; inconclusive means no clear call, values can overlap the other calls; tested in BHK-21 cells
XiGFP reactiv = activators of inactive X chromosome reactivation, primary screen, imaging, XiGFP fibroblasts, GFP high-content imaging, set 2; XiGFP mouse fibroblasts, % GFP-positive cells imaging, 3 d; cells co-treated with 5-aza-dC sensitizer; scaled so ellipticine positive control = 100%; activation, % at 7.58 µM; hit rate 0.055% among 360,000;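 active means mean normalized replicate activation at least 10% and every replicate at or above 10%; inconclusive means only one of the two criteria met; inactive means mean below 10% and not all replicates reach 10%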
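System: SV40-immortalized XiGFP fibroblast cells, line 68-5-11 / Incubation: 3-day compound exposure, then 15 min fixation at room temperature / Compound: single concentration per compound, delivered by pin transfer / Buffer or medium: DMEM plus 5-aza-dC sensitizer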
Each line names hits and unclear results; the compound was inactive in the other large screens.

COCC(=O)N1[C@@H](C#N)[C@H](c2ccc(-c3cccc(F)c3)cc2)[C@@H]1CO	DENV2 CPE rescue inconclusive
O=C(NC[C@H]1[C@H](c2ccccc2)[C@@H](CO)N1Cc1cccnc1)c1ccccn1	DENV2 CPE rescue 38
CC(OC(=O)C1CC1)C(=O)Nc1cc(C(F)(F)F)ccc1Cl (stereo not given)	FGF22 binding 44, DENV2 CPE rescue inconclusive
C[C@@H]1CN([C@@H](C)CO)C(=O)c2cc(NC(=O)Nc3cccc4ccccc34)ccc2O[C@@H](C)CCCCO[C@H]1CN(C)CC1CCCCC1	DENV2 CPE rescue 28 (no result: FN deposition inh)
Cc1noc(C)c1S(=O)(=O)Nc1ccc2c(c1)C(=O)N([C@H](C)CO)C[C@H](C)[C@H](CN(C)Cc1ccncc1)OCCCC[C@@H](C)O2	DENV2 CPE rescue 26 (no result: FN deposition inh)
COC(=O)C[C@@H]1C[C@H]2c3cc(NC(=O)NC4CCCC4)ccc3O[C@H]2[C@@H](CO)O1	none
Cc1noc(C)c1S(=O)(=O)N(C)C[C@H]1OCCCC[C@@H](C)Oc2ccc(NC(=O)Nc3ccc4c(c3)OCO4)cc2C(=O)N([C@@H](C)CO)C[C@H]1C	DENV2 CPE rescue 86 (no result: SIRT5 block, FN deposition inh)
CN(C)CC#Cc1ccc([C@H]2[C@@H](CO)N3CCCCN(S(=O)(=O)c4ccccc4)C[C@H]23)cc1	none (no result: FN deposition inh)
C[C@H](CO)N1C[C@H](C)[C@@H](CN(C)C(=O)Nc2ccccc2)Oc2ccc(NS(=O)(=O)c3ccc(Cl)cc3)cc2C1=O	none (no result: SIRT5 block, FN deposition inh)
COc1cc(OC)c2c(c1)OC(c1ccc(OC)c(OC)c1)C(O)C2=O (stereo not given)	DENV2 CPE rescue 32 (no result: SIRT5 block)
CC(C)NC(=O)N(C)C[C@@H]1Oc2c(NC(=O)c3nc4ccccc4s3)cccc2C(=O)N([C@@H](C)CO)C[C@@H]1C	none (no result: FN deposition inh)
N#Cc1cccc(NC(=O)CSc2nnc(-c3n[nH]c4ccccc34)o2)c1	FGF22 binding 1.9
CCC(=O)Nc1ccc(C(=O)Nc2ccc(Br)cc2F)cc1	FGF22 binding 43
CO[C@H](CN(C)S(=O)(=O)c1cccc(Cl)c1)[C@H](C)CN([C@@H](C)CO)S(=O)(=O)c1ccc(Cl)cc1	none
COCC#Cc1ccc2c(c1)O[C@@H](CN(C)S(=O)(=O)c1ccc(C)cc1)[C@@H](C)CN([C@H](C)CO)S2(=O)=O	none
CCOC(=O)Cc1nnc(NC(=O)CCc2ccccc2)s1	SIRT5 block 17
O=C(N[C@H]1CC[C@@H](CCNS(=O)(=O)c2ccc(F)cc2)O[C@H]1CO)C1CCC1	none
Cc1noc(C)c1S(=O)(=O)N(C)C[C@H]1OCCCC[C@H](C)Oc2ccc(NC(=O)NC(C)C)cc2C(=O)N([C@H](C)CO)C[C@H]1C	none
C[C@@H]1CN([C@@H](C)CO)C(=O)CCCn2nncc2CO[C@@H]1CN(C)S(=O)(=O)c1ccc(Cl)cc1	none
C[C@@H]1CN([C@H](C)CO)S(=O)(=O)c2ccc(-c3cccc(F)c3)cc2O[C@H]1CN(C)C(=O)Nc1cc(F)ccc1F	SIRT5 block 16 (no result: FN deposition inh)
CN(C)/C=C(/C(=O)c1ccc(Cl)cc1)S(C)(=O)=O	none
CCC(=O)N/C=C/n1cnc2cc(C(F)(F)F)ccc21	none (no result: SIRT5 block, ARNT-TACC3 inh, FGF22 binding, DENV2 CPE rescue, XiGFP reactiv)
Cc1noc(C)c1S(=O)(=O)Nc1ccc2c(c1)CC(=O)N([C@@H](C)CO)C[C@H](C)[C@H](CN(C)S(=O)(=O)c1ccc(F)cc1)O2	none (no result: FN deposition inh)
CCOC(=O)[C@]12CCCC=C1N(Cc1cccc3ccccc13)C(=O)[C@H](CC(=O)N1CCSCC1)C2	none (no result: ARNT-TACC3 inh)
COCC(=O)N1[C@H](CO)[C@@H](c2ccccc2)[C@@H]1CNC(=O)c1ccccn1	SIRT5 block 15
c1ccc(-c2ccncc2)nc1	DENV2 CPE rescue 79.0 (no result: SIRT5 block)
NNC(=O)c1sccc1OCc1cccc(C(F)(F)F)c1	none
C[C@@H]1CN([C@H](C)CO)C(=O)c2cc(C#CC3CCCC3)cnc2O[C@@H]1CN(C)C(=O)Cc1ccccn1	none (no result: FN deposition inh)
CC1(C)Cc2c(cnn2-c2ccc(F)cc2)C(NC(=O)c2cnccn2)C1 (stereo not given)	none (no result: FN deposition inh)
Cc1noc(C)c1NC(=O)Nc1cccc2c1O[C@H](CN(C)C(=O)Nc1ccc(F)cc1)[C@H](C)CN([C@@H](C)CO)C2=O	none (no result: SIRT5 block, FN deposition inh, ARNT-TACC3 inh, FGF22 binding, DENV2 CPE rescue)
Cc1ccnc(NC(=O)c2ccccc2[N+](=O)[O-])c1	none (no result: SIRT5 block, FN deposition inh, FGF22 binding, DENV2 CPE rescue, XiGFP reactiv)
COc1nccnc1NS(=O)(=O)c1ccc(NC(=O)c2cccc(C)c2)cc1	FGF22 binding 43 (no result: DENV2 CPE rescue)
O=C(N[C@H]1CC[C@H](CCNC(=O)C2CCCCC2)O[C@@H]1CO)c1ccncc1	DENV2 CPE rescue 27.7
COC(=O)[C@]12CCCCC=C1N(Cc1cccc3ccccc13)C(=O)[C@H](CC(=O)N1CCSCC1)C2	DENV2 CPE rescue 32 (no result: ARNT-TACC3 inh)
Cc1cccc(NC(=S)NC(=O)c2oc3ccccc3c2C)n1	FGF22 binding 43
C[C@H]1CN([C@@H](C)CO)C(=O)c2cccc(NC(=O)C3CCCCC3)c2O[C@H]1CN(C)Cc1ccc2c(c1)OCO2	DENV2 CPE rescue 22.9 (no result: FN deposition inh)
O=C(NCC[C@H]1CC[C@H](NC(=O)c2ccccc2F)[C@H](CO)O1)c1cnccn1	none
CCCNC(=O)N(C)C[C@@H]1Oc2ncc(C#Cc3ccncc3)cc2C(=O)N([C@@H](C)CO)C[C@@H]1C	none
CN1CCN(C(=O)C[C@H]2CC[C@H]3[C@@H](COC[C@H](O)CN3C(=O)Cc3ccccc3)O2)CC1	none
C[C@@H]1COCn2nncc2CC[C@@H](Cc2ccccc2)C(=O)N1	none (no result: SIRT5 block, ARNT-TACC3 inh, FGF22 binding, DENV2 CPE rescue)
COc1cccc(CNC(=O)C2CCN(S(=O)(=O)c3ccc(-n4cnnn4)cc3)CC2)c1	FGF22 binding 43 (no result: SIRT5 block)
C/C=C/c1cnc2c(c1)C(=O)N([C@H](C)CO)C[C@@H](C)[C@H](CN(C)C(=O)NCCC)O2	none
CC(C)N1CCc2c(sc(NC(=O)c3cc4cc([N+](=O)[O-])ccc4s3)c2C(N)=O)C1	XiGFP reactiv 65
CC1(C)Cc2c(cnn2-c2ccc(F)cc2)C(NC(=O)c2ccc(=O)oc2)C1 (stereo not given)	DENV2 CPE rescue 70.1 (no result: FN deposition inh)
